This is an account of results in ChEMBL document CHEMBL1212693, “Dorsomorphin inhibits BMP signals required for embryogenesis and iron metabolism” (Nat Chem Biol, 2008).

For experiment [1], the species on record is Mus musculus. Description: Inhibition of BMPR1-mediated Smad-5 phosphorylation in BMP2-stimulated mouse BMPR2 deficient PASMC at 4 uM treated 30 mins before BMP2 challenge measured after 30 mins by immunoblot analysis. For orientation: Immunoblotting shows a protein as a band on a membrane.
For experiment [2], the species on record is Danio rerio. Description: Inhibition of BMPR1 in zebrafish assessed as penetrance of moderate embryonic axis dorsalization at 10 uM treated at 4 to 8 hrs post-fertilization measured at 48 hrs. On the set-up: scale not given: the % may be the effect or the level left. In outline: (§1)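 Compound added at the stated times and concentrations. Gross morphology scored visually at up to 48 h.p.f. for dorsalization of the embryonic axis.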

The species entered for experiment [3] is Mus musculus. The experiment is described as follows: Inhibition of BMPR1-mediated Smad-1 phosphorylation in BMP4-stimulated mouse BMPR2 deficient PASMC at 4 uM treated 30 mins before BMP4 challenge measured after 30 mins by immunoblot analysis. In outline: (§2)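 PASMCs (wild-type or BMPR-II–deficient) were kept 24 h in RPMI with 0.5% FCS, preincubated 30 min with compound or vehicle, then stimulated 30 min with recombinant BMP (10 ng ml−1). Extracts in SDS-lysis buffer were immunoblotted for phospho-SMAD1/5/8, with total SMAD1 and α-tubulin as loading controls. Bands were quantitated by phosphorimager.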

The next experiment relates to HepG2. Description: Inhibition of hepcidin mRNA expression in human HepG2 cells at 10 uM […] by qRT-PCR analysis relative to control. It counts as functional. Background: Real-time PCR tracks product formation cycle by cycle.
Experiment [4] is filed under the species Danio rerio. Description: Inhibition of BMPR1 in zebrafish assessed as penetrance of moderate embryonic axis dorsalization at 10 uM treated at 2 to 8 hrs post-fertilization measured at 48 hrs. On the set-up: scale not given: the % may be the effect or the level left. In outline:
as §1

The species named for experiment [5] is Danio rerio. The experiment is described as follows: Inhibition of BMPR1 in zebrafish assessed as severity of embryonic axis dorsalization at 7.5 uM treated at 3 hrs post-fertilization measured at 48 hrs. On the set-up: scale not given: the % may be the effect or the level left.
The species entered for experiment [6] is Danio rerio. The experiment is described as follows: Inhibition of BMPR1 in zebrafish assessed as penetrance of mild embryonic axis dorsalization at 10 uM treated continuously from 10 hrs post-fertilization measured at 48 hrs. On the set-up: scale not given: the % may be the effect or the level left. In outline: as §1
The species entered for experiment [7] is Mus musculus. Description: Inhibition of BMPR1-mediated Smad-5 phosphorylation in BMP6-stimulated mouse BMPR2 deficient PASMC at 4 uM treated 30 mins before BMP6 challenge measured after 30 mins by immunoblot analysis.
Experiment [8] is described as follows: Inhibition of Sprague-Dawley rat AMPK assessed as inhibition of [33P]ATP utilization after 30 mins by scintillation counting.
For experiment [9], the species on record is Mus musculus. Description: Inhibition of BMPR1-mediated Smad-1 phosphorylation in BMP6-stimulated mouse BMPR2 deficient PASMC at 4 uM treated 30 mins before BMP6 challenge measured after 30 mins by immunoblot analysis. In outline: as §2

Calls of active or inactive are those of the source. No cut-off for these calls is given here.

As usually defined, the Ki is the dissociation constant of the complex between target and ligand, obtained from inhibition or displacement.

Regarding `c1cc(-c2cnn3cc(-c4ccc(OCCN5CCCCC5)cc4)cnc23)ccn1` [DORSOMORPHIN], the inhibition result in the experiment filed under Mus musculus [1], in the experiment filed under Mus musculus [3], in the experiment filed under Mus musculus [7] and in the experiment filed under Mus musculus [9] was “Active” each time. Moreover, the Activity in the experiment filed under Danio rerio [2] came out at 35%; in the experiment filed under Danio rerio [4] it was 0%; in the experiment filed under Danio rerio [5] it was 100%; in the experiment filed under Danio rerio [6], 0%. In the experiment on HepG2, the “fold change (FC)” value is on record as 50. In addition, the Ki in experiment [8] stood at 10 µM.
